# CHO-K1 Ca antag – counter-screen for M1 antagonists: effect in parental CHO-K1 cells | ATP-induced calcium, Fluo-8 fluorescence | inhibition, % at 3 µM | 360,000 tested, 0.6% active | AID 602250;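 active = inhibition above a per-plate cutoff, the plate's mean sample inhibition plus 3 SD, cut at about 24% in these data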;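 also: 0% = DMSO plus EC80 ATP and 100% = DMSO alone without ATP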
# CHRM5 PAM – positive allosteric modulators of human muscarinic M5 receptor | P08912 | CHO-K1 hM5, Fluo-8 calcium, ACh EC20 PAM; 0% = ACh EC20, 100% = ACh EC100 | activation, % at 3 µM | 360,000 tested, 0.3% active | AID 624038;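 active = activation above the run cutoff, the mean activation of all test compounds plus 3 SD, cut at about 18% in these data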
# Target sequence (P08912 whole entry, looked up): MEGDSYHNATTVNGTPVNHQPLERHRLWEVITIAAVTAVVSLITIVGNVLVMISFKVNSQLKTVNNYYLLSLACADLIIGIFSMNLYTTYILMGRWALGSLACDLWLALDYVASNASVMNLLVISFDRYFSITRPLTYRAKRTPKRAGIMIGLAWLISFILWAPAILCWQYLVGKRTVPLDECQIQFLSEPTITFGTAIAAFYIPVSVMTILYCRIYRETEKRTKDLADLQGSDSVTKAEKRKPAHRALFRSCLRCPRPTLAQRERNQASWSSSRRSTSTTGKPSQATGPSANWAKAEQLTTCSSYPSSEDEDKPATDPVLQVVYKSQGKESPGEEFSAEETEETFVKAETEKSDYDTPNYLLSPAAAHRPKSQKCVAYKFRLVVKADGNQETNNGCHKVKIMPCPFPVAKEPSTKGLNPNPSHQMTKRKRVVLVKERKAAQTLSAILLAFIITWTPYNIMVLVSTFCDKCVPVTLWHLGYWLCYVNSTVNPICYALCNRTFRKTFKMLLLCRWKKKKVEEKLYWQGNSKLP
#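 Assay system – human M5 receptor in CHO-K1 cells · Read-out – % activation, ACh-normalized · Technique – Fluo-8 calcium fluorescence · Dosing – single-point, 3 µM nominal · Incubation – Fluo-8 loading 80 min at 37 °C plus 30 min room temperature · Repeats – singlicate, one well per test compound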
# CHRM5 agonist – CHRM5 agonism in calcium assay; CHO-K1 hM5 cells, Fluo-8 calcium fluorescence; 0% DMSO wells, 100% maximal acetylcholine response; P08912; 360,000 tested, 0.19% active; activation, % at 3 µM;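 active = activation above the run's mean over test compounds plus 3 SD, cut at about 23% in these data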;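 also: signal is peak over basal fluorescence ratio across the kinetic read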
# CHO-K1 Ca PAM – nonselective activator or artifact in parental CHO-K1 calcium assay | 360,000 tested, 0.02% active | activation, % at 3 µM | ATP EC20, Fluo-8 calcium fluorescence; 0% at ATP EC20, 100% at ATP max | AID 602247;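 active = activation above the run cutoff, the mean activation of all test compounds plus 3 SD, cut at about 40% in these data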;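 also: peak over basal fluorescence ratio in a 140 s read after ATP addition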
# CHO-K1 Ca ag – M1 agonist counterscreen hit in parental CHO-K1 cells | Fluo-8 calcium fluorescence; scaled to maximal ATP response, vehicle zero | activation, % at 3 µM | 360,000 tested, 0.48% active | AID 602248; in the data active = activation above about 15%;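 also: untransfected CHO-K1 host cells lacking M1 receptor as counterscreen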
# M5 antag – CHRM5 antagonism in calcium assay; AID 624040; 360,000 tested, 0.59% active; P08912; inhibition, % at 3 µM; CHO-hM5 cells, Fluo-8 calcium fluorescence, ACh EC80;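 active = inhibition above a per-plate cutoff, the mean of that plate's test compounds plus 3 SD, cut at about 27% in these data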;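 also: 0% = acetylcholine EC80 with DMSO and 100% = DMSO without agonist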
# Numbers without * were called inactive. A selection: hits, their analogues and other compounds. The true share with any hit is near 1.7%.
SMILES,CHO-K1 Ca antag,CHRM5 PAM,CHRM5 agonist,CHO-K1 Ca PAM,CHO-K1 Ca ag,M5 antag
OC(C#CCN1CCCC1)(c1ccccc1)c1ccccc1,2,-17,-7,-9,0,99*
CN(C)S(=O)(=O)c1ccc(C(=O)Nc2ccccn2)cc1,-13,-5,2,4,0,-1
N#Cc1c(N2CCOCC2)nc(-c2ccco2)c2c1CCCC2,25*,-15,-4,-7,1,-1
CC1=C(NCCc2ccccc2)CCC1=O,-7,4,-3,19,1,-4
Oc1ccc(N=Nc2ccc3c(c2)OCCO3)c2ncccc12,22,-35,28*,-3,17*,36*
CCN(CC)c1ccc(/C=C2/C(=O)c3ccc(C(=O)O)cc3C2=O)cc1,56*,-17,33*,-10,62*,18
O=C(CCc1ccccc1)NC(=S)Nc1ccc2c(c1)C(=O)OC2,6,-2,-4,3,16*,8
COc1ccc(C(=O)N/C(=C/c2ccc(Cl)cc2)C(=O)Nc2ccc(C(=O)O)cc2)cc1,25*,4,-3,-32,0,-25
CCCCN(C)CCCN1C(=O)C2C(C(=O)Nc3cccc(OC)c3)C3C=CC2(O3)C1C(=O)NC1CCCCC1C (stereo unspecified),-3,-5,-3,-18,0,10
O=C(OCc1ccc2c(c1)OCO2)c1ccc(S(=O)(=O)N2CCCC2)cc1,-6,-6,-3,8,2,5
Cc1ccc(CNC(=O)c2cc(-c3ccccc3)nn2Cc2cc(C)no2)cc1,-8,-19,-3,-9,1,9
CCCCC(C(=O)NC(=O)NCc1ccccc1)N1C(=O)c2ccccc2C1=O (stereo unspecified),-1,-4,1,3,0,1
Cc1nn(-c2ccccc2)c2[nH]c(=O)c(CNCCN3CCOCC3)cc12,-14,7,1,19,0,-5
CCOC(=O)CSc1nnc(CNC(=O)c2cccc(C)c2)n1C,-1,3,0,-5,0,2
COC(=O)c1ccc(-c2noc(CN3C[C@H]4CC[C@H]3C4)n2)cc1,-10,1,-2,6,0,-4
O=c1c2ccccc2nc(SCc2cccc(F)c2)n1-c1cccc(S(=O)(=O)N2CCCC2)c1,27*,-6,0,-15,0,10
c1ccc(-c2cc(-c3nc4ccccc4[nH]3)c3ccccc3n2)cc1,5,-18,0,15,7,29*
CC(C)CNC(=O)NC1(C(F)(F)F)Oc2ccccc2O1,-7,5,2,10,1,0
COc1ccc(NC2=NCCC(=O)N2Cc2cccs2)cc1,30*,-3,-1,-4,-1,7
COc1ccc(N(Cc2ccccc2)S(=O)(=O)c2cccc(C(=O)Nc3ccccn3)c2)cc1,-3,-12,1,-3,-1,10
CCOC(=O)/C(=C\c1ccccc1)NC(=O)c1ccccc1,-7,19*,4,14,1,-19
CCN1CCN(CCCNC(=O)c2cc3c(=O)oc4ccc(C)cc4c3s2)CC1,-4,-3,-3,11,0,8
CCOC(=O)/C=c1\s/c(=C(\C#N)C(N)=O)n(-c2ccccc2)c1=O,-6,7,4,-3,1,-3
Cc1cccc(NC(=S)NN2CCOCC2)c1C,-15,0,-3,17,1,11
O=C(NCCCNC(=O)c1c(F)cccc1F)c1c(F)cccc1F,-18,7,-3,19,0,0
C[C@]1(CO)CCC[C@@]2(C)C1CC[C@@H](CO)[C@@H]2CCc1ccoc1 (stereo partly specified),30*,-11,5,-4,14,19
Nc1nonc1-n1nnc(C(=O)N/N=C/c2ccoc2)c1CSc1ccccc1,-6,0,-2,7,2,-2
Cc1coc2cc3oc(=O)c(CCC(=O)NC4CC4)c(C)c3cc12,28*,-17,10,-16,11,17

# Bioassay records (PubChem BioAssay)
